High-throughput results: PubChem, several laboratories
This is one part of a sample in which hits are shown more often than they occur.
Lmaj promast – reduces viability of Leishmania major promastigotes | AID 1063 | inhibition, % at 10 µM | resazurin fluorescence viability | 200,000 tested, 9% active; in the data active means inhibition above about 50%;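 further: promastigotes grown with compound for 44 hours at 28 °C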
S1P4 antagonist – blocks the human S1P4 receptor. 220,000 tested, 0.26% active. inhibition, % at 4.98 µM. S1P4-expressing cells, antagonist mode, reporter read-out. AID 1510. O95977; in the data active means inhibition above about 29%;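 further: 0% = wells stimulated with agonist and 100% = vehicle wells without agonist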
Target sequence (O95977 whole entry, looked up): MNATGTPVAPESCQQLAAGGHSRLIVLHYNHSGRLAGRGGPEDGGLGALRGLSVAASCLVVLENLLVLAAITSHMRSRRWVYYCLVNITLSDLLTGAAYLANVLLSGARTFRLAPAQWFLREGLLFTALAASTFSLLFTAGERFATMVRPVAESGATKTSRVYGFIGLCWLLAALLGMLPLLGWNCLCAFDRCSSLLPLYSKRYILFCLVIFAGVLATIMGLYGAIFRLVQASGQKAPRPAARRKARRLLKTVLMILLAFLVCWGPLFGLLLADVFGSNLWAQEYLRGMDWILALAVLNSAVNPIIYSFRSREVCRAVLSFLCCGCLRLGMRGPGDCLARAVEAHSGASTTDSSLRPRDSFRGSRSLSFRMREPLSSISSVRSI
S1P3 antag – blocks the human S1P3 receptor; inhibition, % at 4.98 µM; Q99500; 170,000 tested, 0.27% active; CHO S1P3 NFAT-BLA reporter, FRET fluorescence, antagonist mode; AID 485;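 active means inhibition above the plate cutoff, the mean inhibition of test wells on that plate plus 3 SD, cut at about 28% in these data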;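 further: cells challenged with S1P at its EC80 of 0.8 µM; blue over green emission ratio from cleaved BLA substrate after 4 h stimulation; 0% = S1P-stimulated wells and 100% = unstimulated DMSO-only wells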
S1P4 agonist – human S1P4 receptor agonism; activation, % at 4.98 µM; S1P4-expressing cell line, agonist reporter assay; 220,000 tested, 0.35% active; in the data active means activation above about 11%;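 further: 0% = DMSO vehicle and 100% = reference agonist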
MDM2 E3 inh – Mdm2 E3 ligase (human) inhibition | Q00987 | cell-based MDM2 ubiquitination luciferase reporter, 2 h; 0 = plate control, 100 = twice control, blank-subtracted | signal enhancement, % at 5 µM | 210,000 tested, 0.11% active | AID 1230;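 active means signal enhancement of 30% or more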;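 further: luminescence tracks abundance of the self-degrading MDM2-luciferase fusion protein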
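system = mammalian cells stably expressing self-ubiquitinating, self-degrading MDM2 E3–luciferase fusion | quantity = 2000 cells per well seeded | incubation = 4 h cell settling then 2 h compound exposure, 37 °C | signal = SteadyLite luminescence, 15 min reagent step | benchmarks = plate control and blank wells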
* hit, by the source's call; / = no result given.

SMILES | Lmaj promast | S1P4 antagonist | S1P3 antag | S1P4 agonist | MDM2 E3 inh
COc1cc(CNC(C)(C)CO)ccc1OCC(=O)Nc1ccc(Br)cc1 | 101* | -9 | / | 0 | -6
Cc1cc(C)nc(SCC(N)=O)n1 | / | 3 | -3 | 0 | -14
CCOC(=O)C1CCCN(C(=S)Nc2cc(C)cc(C)c2)C1 (stereo unspecified) | 1 | 0 | / | 0 | -5
O=c1cc(-c2ccc(Cl)cc2)[nH][nH]1 | -6 | 6 | -8 | 1 | -13
O=C(CCNC(=O)c1ccco1)Nc1ccc(SC(F)F)cc1 | -5 | -7 | -5 | -1 | 4
O=S(=O)(c1ccccc1)N1CCN(C2CCN(Cc3ccccc3)CC2)CC1 | 96* | -3 | 28 | 1 | -1
COc1ccc(-c2nc(C#N)c(NCc3ccc(F)cc3)o2)cc1OC | 11 | -8 | 17 | -1 | -7
CN(c1ccccc1)S(=O)(=O)c1ccc(Cl)c(C(=O)Nc2ccc(-c3nc4ccccc4[nH]3)cc2)c1 | 96* | -8 | 8 | 0 | 1
CCC(C)(C)n1nnnc1CN1CCC(c2nc3ccc(C)cc3[nH]2)CC1 | 4 | 13 | 19 | -3 | -11
CCCCC(=O)Nc1cccc2c1C(=O)N(c1ccccc1)C2=O | -10 | -3 | -44 | 0 | -68
COc1ccc(/C=C/C(=O)c2ccc[nH]2)c(OC)c1OC | 0 | 5 | / | 1 | -2
O=C(NCCCn1ccnc1)C1c2ccccc2Oc2ccccc21 | 1 | -14 | -1 | -4 | -5
Cc1cc(C)cc(CC(Cc2nc3ccccc3[nH]2)c2nc3ccccc3[nH]2)c1 (stereo unspecified) | 91* | -9 | / | -2 | -12
CC1CN(C2CCN(C(=O)c3ccccc3Cl)CC2)CC(C)O1 (stereo unspecified) | 88* | 2 | / | 1 | 2
Cn1c(Cn2nnc3ccccc32)nnc1SCC(=O)Nc1nccs1 | -7 | -13 | -6 | 0 | -4
Cc1ccc(NC(=O)CN2C(=O)S/C(=C\C(=O)Nc3ccc(Cl)cc3)C2=O)cc1 | 63* | -16 | -17 | 3 | -12
O=C(Nc1ccc([N+](=O)[O-])cc1Br)c1cccnc1 | 54* | -38 | -14 | 0 | -7
COc1ccccc1OCCCCNC(C)(C)C | 5 | 2 | -16 | 2 | 2
CN(C(=O)CSc1ncnc2sccc12)c1c(N)n(Cc2ccccc2)c(=O)[nH]c1=O | / | 6 | -3 | -1 | -15
Cc1ccc(C)c(OCCCC(=O)Nc2ccc(N3CCOCC3)cc2)c1 | 0 | -26 | 4 | -1 | -14
Cc1ccccc1C(=O)N1CCN(C(c2ccccc2)c2ccccc2)CC1 | / | 12 | 0 | 0 | -17
O=[N+]([O-])c1ccc(C=Nc2ccc(Cl)c([N+](=O)[O-])c2)s1 | 100* | -36 | 12 | -2 | 10
CCOc1ccc(-c2nnn(CC#N)n2)cc1OC | -2 | -15 | / | 0 | -5
COc1cccc(C(C(=O)NC(C)(C)C)N(CC(C)C)C(=O)CCC(=O)Nc2cc(C)on2)c1OC (stereo unspecified) | -2 | -26 | -11 | 1 | -11
COc1cccc(-c2nnc(NC(=O)c3ccc(Cl)s3)o2)c1 | 55* | -6 | -8 | 0 | /
SMILES | Lmaj promast | S1P4 antagonist | S1P3 antag | S1P4 agonist | MDM2 E3 inh
CCN(CC)S(=O)(=O)c1c(OC)cc(C)c(Cl)c1C | 1 | 6 | -22 | 6 | -2
CCOP(=O)(OCC)c1nc(-c2cccc3ccccc23)oc1NCc1ccccc1 | -4 | -3 | / | -1 | 4
Oc1ccc2ccccc2c1C=NCc1cn2ccsc2n1 | 95* | 10 | -3 | -1 | -5
CCOP(=O)(OCC)c1nc(-c2cccc3ccccc23)oc1NCc1ccc(OC)cc1 | 71* | -11 | -19 | 3 | -20
CC(=O)/C(=C/c1ccccc1)C(=O)Nc1ccccc1C | 96* | -7 | -8 | 0 | -7
Cc1cc(=O)[nH]c(N=N/C(=N/Nc2ccccc2C)c2ccccc2)n1 | 98* | 3 | / | 2 | 3
Clc1ccc(C(c2nnnn2C2CCCC2)N2CCN(c3nc4ccccc4s3)CC2)cc1 (stereo unspecified) | 97* | -2 | / | -3 | /
COc1cc(/C=C2/C(=O)c3cccc([N+](=O)[O-])c3C2=O)c(Br)cc1O | 100* | 6 | 5 | -1 | -15
COc1ccc(-n2c(-c3ccccc3)nnc2-c2ccc(Cl)cc2)cc1 | 0 | 12 | / | -1 | -5
O=C1N(CCCN2C(=O)C3(OCCO3)c3ccccc32)c2ccccc2C12OCCO2 | 11 | 5 | -17 | 0 | -22
CC(C)N1CCc2c(sc(NC(=O)c3ccc(S(=O)(=O)N4CCc5ccccc54)cc3)c2C(N)=O)C1 | 100* | 13 | -9 | -1 | -14
Cc1ccc(NC(=O)Cc2nc(CCl)cs2)cc1 | 68* | -23 | -1 | 1 | 0
CN(C)CC(O)COc1ccc(-c2ccc(C#N)cc2)cc1 (stereo unspecified) | 98* | -2 | / | 0 | -16
C=CCNC(=O)CSCc1ccc(Br)cc1 | -2 | 18 | -18 | 0 | -3
CC(C)Nc1nc2n(c(=O)n1)CCN2C(C)C | -6 | 6 | -46 | 1 | -2
C=C(C)C1CC=C(C)/C(=N/NC(=O)c2cccc([N+](=O)[O-])c2)C1 (stereo unspecified) | 100* | 0 | -6 | 1 | 6
CCN(CC)S(=O)(=O)c1cc(C(=O)OCC(=O)Nc2cccc(C)c2C)ccc1F | -5 | -17 | -19 | -1 | -5
C/C(CC(=O)Nc1ccc(Cl)c(C(F)(F)F)c1)=N\NC(=O)c1ccccc1O | -10 | 0 | -14 | -1 | -2
COc1ccc(C(C)(C)C)cc1NC(=O)c1cc(S(=O)(=O)N(C)C)ccc1N1CCCC1 | 11 | -6 | 8 | -2 | -19
COC(=O)/C=C1/N/C(=N\c2nc(C)cc(C)n2)N(c2ccc(Cl)cc2)C1=O | 50* | -13 | 5 | 0 | 2
CC1(C)C/C(=N\NC(=S)Nc2ccccc2F)c2cc(O)ccc2O1 | 80* | 13 | -6 | 0 | -7
CSc1ccc(CN(C)C(C)C(=O)NCc2ccccc2)cc1 (stereo unspecified) | 2 | -6 | -3 | -1 | -8
Oc1ccc(CNCC2COc3ccccc3O2)cc1 (stereo unspecified) | 88* | 3 | / | -1 | -19
COc1cc(NC(=O)c2cc(OC)c(OC)c(OC)c2)c(OC)cc1NC(=O)CN1CCCCC1 | 9 | -6 | -20 | -1 | -11
COc1cc(CNCC(O)c2ccccc2)ccc1OCc1ccc(Cl)nc1 (stereo unspecified) | 100* | -20 | / | -2 | -5
CCOC(=O)C1=C(CNCCOc2ccc(OC)cc2)NC(=O)NC1c1ccc2c(c1)OCO2 (stereo unspecified) | 16 | -25 | 2 | -1 | 7
COc1ccc(C2C(C#N)=C(N)OC3=C2C(=O)CCC3)cc1Cn1cc([N+](=O)[O-])cn1 (stereo unspecified) | 2 | -3 | -11 | 0 | -7
